We go through seven molecules from ChEMBL document CHEMBL3632601, “Actinoramide A Identified as a Potent Antimalarial from Titration-Based Screening of Marine Natural Product Extracts” (J Nat Prod, 2015).

Activity calls are given as the source filed them. The calls are words filed in the database; no cut-off is given here.

Series [1] has as its system Plasmodium falciparum. Briefly: Antiplasmodial activity against Plasmodium falciparum Dd2 after 72 hrs by SYBR green DNA-staining parasite viability assay. It is filed as functional, organism-based. Summed up: (§1)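 Intra-erythrocytic P. falciparum growth in 1536-well format. Infected RBCs at 0.3% parasitemia and 2.5% hematocrit (final) were exposed to compound at 37 °C, 5% CO2, for 72 h. Lysis buffer was added (Tris-HCl, EDTA, saponin, Triton X-100, SYBR Green I), followed by overnight incubation in the dark at 22–24 °C. Fluorescence read at 485/535 nm. Artemisinin and mefloquine served as positive controls, DMSO as negative. EC50 from curve fits, duplicate titrations.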

Series [2] relates to Plasmodium falciparum. Briefly: Antiplasmodial activity against Plasmodium falciparum cp250 after 72 hrs by SYBR green DNA-staining parasite viability assay. It is filed as functional, organism-based. In a few lines:
as §1

In series [3] the test system is HEK293. Briefly: Cytotoxicity against human HEK293 cells after 72 hrs by CellTiter-Glo assay. Conditions: hek293, 72 h.
For series [4], the system named is Plasmodium falciparum. The experiment in a line: Antiplasmodial activity against Plasmodium falciparum 7G8 after 72 hrs by SYBR green DNA-staining parasite viability assay. It is filed as functional, organism-based. In a few lines: as §1
The subject of series [5] is HepG2. Briefly: Cytotoxicity against human HepG2 cells after 72 hrs by CellTiter-Glo assay. The settings on record: hepg2, 72 h.
Series [6] has as its system Plasmodium falciparum. The experiment in a line: Antiplasmodial activity against Plasmodium falciparum GB4 after 72 hrs by SYBR green DNA-staining parasite viability assay. It is filed as functional, organism-based. Summed up:
as §1

In series [7] the test system is Plasmodium falciparum. The experiment in a line: Antiplasmodial activity against Plasmodium falciparum HB3 after 72 hrs by SYBR green DNA-staining parasite viability assay. It is filed as functional, organism-based. Summed up: as §1
Series [8] deals with Plasmodium falciparum. Briefly: Inhibition of aspartyl protease activity of plasmepsin in Plasmodium falciparum extracts using EDANSCOCH2CH2CO-ALERMFLSFP-Dap(DABCYL)OH as substrate after 15 mins by fluorescence assay. Summed up: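 Saponin-treated, RBC-depleted P. falciparum extract (plasmepsin pellet, 0.16% final) in 100 mM sodium acetate pH 5.0, 20% glycerol. Compound pin-transferred, then 15 min preincubation with enzyme. EDANS-DABCYL Plasmepsin II substrate added at 5 or 10 μM final, under KM conditions. Fluorescence (ex 336/em 490 nm) read over 3 h. EC50 calculated from plotted data.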

Series [9] relates to Jurkat. The experiment in a line: Cytotoxicity against human Jurkat cells after 72 hrs by SYBR Green viability assay. It is filed as cell-based.

Turning to `COCC(=O)N[C@@H](C(=O)N1NCCC[C@H]1C(=O)N[C@@H](Cc1ccccc1)[C@@H](O)[C@H](C)C(=O)NC1CNC(=O)NC1=O)[C@H](O)C(C)C` (some centres not stated), the result in series [1], in series [2], in [4], in series [6] and in [7] was inactive. Moreover, the Activity result in [3] and in [5] was “Non-toxic” in each case.

As for `COCC(=O)N[C@@H](C(=O)N1NCCC[C@H]1C(=O)N[C@@H](Cc1ccccc1)[C@@H](O)[C@H](C)C(=O)N[C@H]1CCN(C(N)=O)C1=O)[C@H](O)C(C)C`, the EC50 in [1] (Dd2, 72 h) amounted to 200 nM; in [2] (cp250, 72 h), 200 nM; in [4] (7G8, 72 h), 200 nM; in series [9], 90000 nM; in series [6] (GB4, 72 h), 200 nM; in series [7] (HB3, 72 h), 200 nM. Moreover, the inhibition result in series [8] is “inactive”. Also, the Activity entry in series [3] and in [5] was “Non-toxic” throughout.

Consider `COCC(=O)N[C@@H](C(=O)N1NCCC[C@H]1C(=O)N[C@@H](Cc1ccccc1)[C@@H](O)[C@H](C)C(=O)N[C@@H]1CCN(C(N)=O)C1=O)[C@H](O)C(C)C`, for which the result in [1], in series [2], in series [4], in series [6] and in [7] was Active. The Activity entry in series [3] and in series [5] was “Non-toxic” each time.

Regarding `COCC(=O)N[C@@H](C(=O)N1NCCC[C@H]1C(=O)N[C@@H](Cc1ccccc1)[C@@H](O)[C@H](C)C(=O)N[C@H]1CCN(C(C)=O)C1=O)[C@H](O)C(C)C`, the outcome in [1], in [2], in series [4], in series [6] and in series [7] was Active. Further, the Activity result in series [3] and in [5] was “Non-toxic” throughout.

`COCC(=O)N[C@@H](C(=O)N1NCCC[C@H]1C(=O)N[C@@H](Cc1ccccc1)[C@@H](O)[C@H](C)C(=O)N[C@H]1CCNC1=O)[C@H](O)C(C)C`: the outcome in series [1], in series [2], in series [4], in series [6] and in series [7] was Active. Moreover, the Activity entry in series [3] and in series [5] was “Non-toxic” each time.

As for `COCC(=O)N[C@@H](C(=O)N1N=CCC[C@H]1C(=O)N[C@@H](Cc1ccccc1)[C@@H](O)[C@H](C)C(=O)N[C@H]1CCN(C(N)=O)C1=O)[C@H](O)C(C)C`, the result in [1], in [2], in series [4], in series [6] and in series [7] was Active. The Activity entry in series [3] and in series [5] was “Non-toxic” throughout.

As for `COCC(=O)N[C@@H](C(=O)N1NCCC[C@H]1C(=O)N[C@@H](Cc1ccccc1)[C@@H](O)[C@H](C)C(=O)N[C@H]1CCC(=O)NC1=O)[C@H](O)C(C)C`, the Activity entry in [3] and in series [5] was “Non-toxic” throughout. Also, in [9], the EC50 was found to be 30000 nM.
